In ChEMBL document CHEMBL5236609, “Optimization of 1,2,4-Triazole-3-thiones toward Broad-Spectrum Metallo-β-lactamase Inhibitors Showing Potent Synergistic Activity on VIM- and NDM-1-Producing Clinical Isolates” (J Med Chem, 2022):
pKi: −log10 of the molar value. In brackets after ≈: the same amount, converted by molar mass. Activity calls are given as the source filed them. The rule behind the calls is not given here.

Tests used:
[1] = Inhibition of bacterial Metallo-beta-lactamase IMP-1 (unknown origin); set-up: species or system Bacteria
In short: (§1)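 Reporter-substrate assay with purified MBL (1–70 nM final) in 50 mM HEPES pH 7.5 at 30 °C. […] Inhibitor 0.5–1000 μM final. Ki derived from the v0/vi vs [I] slope assuming competitive inhibition, or from a Dixon plot. Ki given when inhibition >70%, otherwise % inhibition at 100 μM. Triplicate.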

[2] = Inhibition of bacterial Metallo-beta-lactamase NDM-1 (unknown origin); set-up: species or system Bacteria; in short: as §1
[3] = Inhibition of bacterial Metallo-beta-lactamase VIM-2 (unknown origin); set-up: species or system Bacteria; in short: as §1
[4] = Inhibition of bacterial Metallo-beta-lactamase VIM-4 (unknown origin); set-up: species or system Bacteria; in short: as §1
[5] = Metabolic stability in CD-1 mouse microsomes assessed as compound remaining after 40 mins LC-MS/MS analysis; type: ADME, Microsome; conditions: read-out: Activity
In short: (§2)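 Mouse liver microsomes, mixed gender, at 37 °C for 40 min; propranolol control. Reports t1/2, intrinsic clearance and % intact compound remaining at 40 min.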

[6] = Inhibition of bacterial IMP-1 (unknown origin) expressed in Escherichia coli EXPRESS BL21(DE3) assessed as inhibition constant by measuring rate of substrate hydrolysis by UV-visible spectrophotometry; set-up: species or system Bacteria; in short: as §1
Klebsiella pneumoniae [7] = experiment: Antimicrobial activity against blaVIM-4-producing multidrug-resistant Klebsiella pneumoniae VA-416/02 clinical isolate assessed as meropenem MIC at 32 ug/ml by broth microdilution method (reference value: […] ug/ml); type: functional; conditions: dose 32 µg/ml
In short: (§3)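 Inoculum was 5×10^4 CFU/well. Each inhibitor was present at a fixed 32 μg/mL, and MICs were also taken without inhibitor.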

Klebsiella pneumoniae [8] = experiment: Antimicrobial activity against blaVIM-1-producing multidrug-resistant Klebsiella pneumoniae K47-25 clinical isolate assessed as meropenem MIC at 32 ug/ml by broth microdilution method (reference value: […] ug/ml); type: functional; conditions: dose 32 µg/ml; in short: as §3
[9] = Inhibition of bacterial VIM-2 (unknown origin) expressed in Escherichia coli EXPRESS BL21(DE3) assessed as inhibition constant by measuring rate of substrate hydrolysis by UV-visible spectrophotometry; set-up: species or system Bacteria; in short: as §1
Pseudomonas aeruginosa [10] = experiment: Antimicrobial activity against blaVIM-2-producing multidrug-resistant Pseudomonas aeruginosa VA-182/00 clinical isolate assessed as meropenem MIC at 32 ug/ml by broth microdilution method (reference value: 128 ug/ml); type: functional; conditions: dose 32 µg/ml; in short: as §3
[11] = Inhibition of bacterial VIM-4 (unknown origin) expressed in Escherichia coli EXPRESS BL21(DE3) assessed as inhibition constant by measuring rate of substrate hydrolysis by UV-visible spectrophotometry; set-up: species or system Bacteria; in short: as §1
[12] = Inhibition of bacterial NDM-1 (unknown origin) expressed in Escherichia coli EXPRESS BL21(DE3) assessed as inhibition constant by measuring rate of substrate hydrolysis by UV-visible spectrophotometry; set-up: species or system Bacteria; in short: as §1
Escherichia coli [13] = experiment: Antimicrobial activity against blaNDM-1-producing multidrug-resistant Escherichia coli SI-004 clinical isolate assessed as meropenem MIC at 32 ug/ml by broth microdilution method (reference value: 64 ug/ml)
[14] = Inhibition of bacterial VIM-1 (unknown origin) expressed in Escherichia coli EXPRESS BL21(DE3) assessed as inhibition constant by measuring rate of substrate hydrolysis by UV-visible spectrophotometry; set-up: species or system Bacteria; in short: as §1
[15] = Metabolic stability in CD-1 mouse microsomes assessed as half life at 37 degC by LC-MS/MS analysis; type: ADME, Microsome; in short: as §2
Bacteria [16] = experiment: Inhibition of bacterial NDM-1 (unknown origin) assessed as ternary complex formation using 10 uM enzyme concentration at 50 uM by native MS analysis
In short: (§4)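 Purified VIM-2 or NDM-1 was given 2 mM TCEP and 2 equiv ZnCl2, incubated 1 h, and dialysed overnight into 100 mM ammonium acetate pH 7.5. Enzyme at 10 μM was then incubated 5 min with 50 μM compound. Positive-mode nanoESI on an Orbitrap, scanning m/z 1000–4000. Species assigned from deconvoluted masses.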

Bacteria [17] = experiment: Competitive inhibition of bacterial VIM-2 (unknown origin) assessed as Zn(II) content by at 48 uM by overnight equilibrium dialysis
In short: (§5)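 VIM-2 or NDM-1 (3 μM final) in 50 mM HEPES pH 7.5 mixed with compound at 0–48 μM. Incubated 1 h on ice, then dialysed overnight at 4 °C against 50 mM HEPES pH 7.5. Zn(II) content measured by atomic absorption at 213.86 nm against a zinc standard curve. Each point averages three samples.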

Bacteria [18] = experiment: Inhibition of bacterial VIM-2 (unknown origin) assessed as ternary complex formation using 10 uM enzyme concentration at 50 uM by native MS analysis; in short: as §4
Bacteria [19] = experiment: Inhibition of bacterial NDM-1 (unknown origin) expressed in Escherichia coli EXPRESS BL21(DE3) assessed as inhibition constant by measuring rate of substrate hydrolysis at 100 uM by UV-visible spectrophotometry relative to control; in short: as §1
Bacteria [20] = experiment: Competitive inhibition of bacterial NDM-1 (unknown origin) assessed as Zn(II) content at 48 uM by overnight equilibrium dialysis; in short: as §5
Bacteria [21] = experiment: Inhibition of bacterial IMP-1 (unknown origin) expressed in Escherichia coli EXPRESS BL21(DE3) assessed as inhibition constant by measuring rate of substrate hydrolysis at 100 uM by UV-visible spectrophotometry relative to control; in short: as §1
Escherichia coli [22] = experiment: Antimicrobial activity against blaNDM-1-producing multidrug-resistant Escherichia coli SI-004 clinical isolate; type: functional
In short: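 Broth microdilution per CLSI in cation-supplemented Mueller–Hinton broth with an inoculum of 5×10^4 CFU/well.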

Pseudomonas aeruginosa [23] = experiment: Antimicrobial activity against blaVIM-2-producing multidrug-resistant Pseudomonas aeruginosa VA-182/00 clinical isolate; type: functional
Bacteria [24] = experiment: Inhibition of bacterial VIM-1 (unknown origin) expressed in Escherichia coli EXPRESS BL21(DE3) assessed as inhibition constant by measuring rate of substrate hydrolysis at 100 uM by UV-visible spectrophotometry relative to control; in short: as §1
Bacteria [25] = experiment: Inhibition of bacterial VIM-2 (unknown origin) expressed in Escherichia coli EXPRESS BL21(DE3) assessed as inhibition constant by measuring rate of substrate hydrolysis at 100 uM by UV-visible spectrophotometry relative to control; in short: as §1
Bacteria [26] = experiment: Inhibition of bacterial VIM-4 (unknown origin) expressed in Escherichia coli EXPRESS BL21(DE3) assessed as inhibition constant by measuring rate of substrate hydrolysis at 100 uM by UV-visible spectrophotometry relative to control; in short: as §1
[27] = Cytotoxicity against human HeLa cells assessed as LDH release incubated for 24 hrs by membrane integrity assay; type: toxicity, cell-based
In short: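 HeLa cells (20,000/well) exposed to compound up to 250 μM for 24 h at 37 °C, 5% CO2 in DMEM with 10% FBS, 4.5 mg/mL glucose and 2 mM L-glutamine. LDH release expressed as % of Triton X-100 maximum lysis; IC50 is the concentration giving 50% cytotoxicity.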

| Compound | MIC (Klebsiella pneumoniae [7]) | MIC (Klebsiella pneumoniae [8]) | pKi [9] | MIC (Pseudomonas aeruginosa [10]) | pKi [11] | pKi [12] | MIC (Escherichia coli [13]) | pKi [14] | inhibition (Bacteria [21]) | also measured |
| --- | --- | --- | --- | --- | --- | --- | --- | --- | --- | --- |
| O=C(Nc1ccccc1)NC(CCCn1c(-c2ccccc2)n[nH]c1=S)C(=O)O (stereo not drawn) | – | – | – | – | – | – | – | – | – | Ki [1]: Not Active; Ki [2]: Not Active; pKi [3]: 5.16; pKi [4]: 5.38 |
| CC(C)NCC(O)COc1cccc2ccccc12 (stereo not drawn) [PROPRANOLOL] | – | – | – | – | – | – | – | – | – | remaining at 40 min [5]: 31% |
| O=C(O)[C@H](Cn1c(-c2ccccc2)n[nH]c1=S)N(Cc1c[nH]cn1)Cc1c[nH]cn1 | 0.03 µg/mL | 0.03 µg/mL | 5.82 | 16 µg/mL | 6.25 | 7.40 | 0.06 µg/mL | 6.06 | – | pKi [6]: 5.38 |
| CCOC(=O)[C@H](CCc1ccccc1)N[C@@H](C)C(=O)N1CCC[C@H]1C(=O)O | – | – | – | – | – | – | – | – | – | half-life [15]: 1.05 h |
| O=C(O)[C@H](CCCn1c(-c2ccccc2)n[nH]c1=S)N(Cc1cccnc1)Cc1cccnc1 | 1 µg/mL | 4 µg/mL | 6.38 | 128 µg/mL | 6.28 | – | 64 µg/mL | 5.59 | < 30% | inhibition (Bacteria [16]): Active; inhibition (Bacteria [17]): Active; inhibition (Bacteria [18]): Active; inhibition (Bacteria [19]): 67%; inhibition (Bacteria [20]): Active |
| O=C(O)[C@H](CCCCn1c(-c2ccccc2)n[nH]c1=S)N(Cc1c[nH]cn1)Cc1c[nH]cn1 | 0.03 µg/mL | 0.03 µg/mL | 6.01 | 16 µg/mL | 6.33 | 6.44 | 0.06 µg/mL | 7.40 | – | pKi [6]: 5.30 |
| C[C@@H](O)[C@H]1C(=O)N2C(C(=O)O)=C(S[C@@H]3CN[C@H](C(=O)N(C)C)C3)[C@H](C)[C@H]12 [MEROPENEM] | – | – | – | – | – | – | – | – | – | MIC (Escherichia coli [22]): 64 µg/mL (≈ 167 µM); MIC (Pseudomonas aeruginosa [23]): 128 µg/mL (≈ 334 µM) |
| O=C(O)[C@H](CCCn1c(-c2ccccc2)n[nH]c1=S)NCc1c[nH]cn1 | 4 µg/mL | 2 µg/mL | – | 128 µg/mL | – | – | 64 µg/mL | – | < 30% | inhibition (Bacteria [19]): 35%; inhibition (Bacteria [24]): 53%; inhibition (Bacteria [25]): < 30%; inhibition (Bacteria [26]): < 30% |
| Cc1[nH]cnc1CN(Cc1nc[nH]c1C)[C@@H](CCCn1c(-c2ccccc2)n[nH]c1=S)C(=O)O | 0.03 µg/mL | 0.03 µg/mL | 6.66 | 16 µg/mL | 6.46 | 7.64 | 2 µg/mL | 6.51 | 57% | CC50 at 24 h [27]: 141000 nM |
